Laboratory results from publication PMC9827036 (Current Research in Pharmacology and Drug Discovery, 2022).
Where two headings read alike, the source gives them in different places.

Legend:
[1] = molecular target: T1, FAK (Homo sapiens, UniProt Q05397); assay: Western blot of FAK-Tyr-397 phosphorylation in suspended Caco-2 cells; type: cell-based
How it was run: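 Caco-2 cells held in suspension on plates pre-coated with 1% heat-inactivated BSA to avoid adhesion-driven FAK activation. Treated with compound (100 pM–1000 nM) or H2O for 1 h at 37 °C, then lysed. Lysates resolved by 10% SDS-PAGE on nitrocellulose, probed for pTyr-397 FAK with total FAK as loading control. Read-out: pTyr-397/FAK fold change; n = 4–8.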

[2] = molecular target: T1, FAK; conditions: 10 nM, suspended Caco-2 cells; ref Wang et al., 2019b; cited from earlier work
[3] = tested on: Caco-2 cells; conditions: in vitro; ref Wang et al., 2019b; cited from earlier work

T1 sequence (Q05397 whole entry): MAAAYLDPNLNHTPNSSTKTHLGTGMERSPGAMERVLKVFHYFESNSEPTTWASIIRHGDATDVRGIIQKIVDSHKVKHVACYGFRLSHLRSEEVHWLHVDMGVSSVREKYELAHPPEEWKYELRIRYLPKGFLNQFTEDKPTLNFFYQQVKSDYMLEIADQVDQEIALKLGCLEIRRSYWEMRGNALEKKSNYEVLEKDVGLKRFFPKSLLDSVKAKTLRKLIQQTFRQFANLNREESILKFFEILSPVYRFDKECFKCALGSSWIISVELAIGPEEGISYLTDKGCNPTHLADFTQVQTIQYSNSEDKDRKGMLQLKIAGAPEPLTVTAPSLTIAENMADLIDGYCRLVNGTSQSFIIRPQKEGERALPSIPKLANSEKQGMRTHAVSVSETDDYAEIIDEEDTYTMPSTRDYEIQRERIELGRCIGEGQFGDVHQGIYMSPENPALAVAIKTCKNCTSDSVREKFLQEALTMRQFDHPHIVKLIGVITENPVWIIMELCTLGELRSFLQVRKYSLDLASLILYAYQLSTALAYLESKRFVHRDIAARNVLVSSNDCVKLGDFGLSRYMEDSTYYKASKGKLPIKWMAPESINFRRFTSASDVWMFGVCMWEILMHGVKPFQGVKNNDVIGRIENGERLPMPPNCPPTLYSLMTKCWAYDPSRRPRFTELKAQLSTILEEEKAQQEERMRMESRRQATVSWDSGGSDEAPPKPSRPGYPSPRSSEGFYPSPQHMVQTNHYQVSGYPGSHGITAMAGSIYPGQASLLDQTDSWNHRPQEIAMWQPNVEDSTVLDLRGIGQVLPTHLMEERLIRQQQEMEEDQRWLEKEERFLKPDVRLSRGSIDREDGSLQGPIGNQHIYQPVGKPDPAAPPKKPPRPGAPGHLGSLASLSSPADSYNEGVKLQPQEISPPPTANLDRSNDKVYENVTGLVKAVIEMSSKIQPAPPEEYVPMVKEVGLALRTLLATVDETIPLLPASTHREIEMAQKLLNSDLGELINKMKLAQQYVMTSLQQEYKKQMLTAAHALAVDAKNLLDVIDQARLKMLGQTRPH

With `CN(C)C(CNC(=O)Nc1cc(C(F)(F)F)ccc1N1CCOCC1)c1ccncc1` (stereo not shown) [M64, 1-(2-(dimethylamino)-2-(pyridin-4-yl)ethyl)-3-(2-morpholino-5-(trifluoromethyl)phenyl)urea] the FAK activation ([1]; 10–1000 nM) was “did not activate FAK”.
In the case of `COc1ccc(C2CCCN2C(=O)Nc2cc(C(F)(F)F)ccc2N2CCOCC2)cc1` (stereo not shown) [ZN40099027], the “FAK activation (positive control)” value ([1]; 100 nM, Caco-2 cells) is listed as “activates FAK”, the FAK activation [2] is listed as 14.8% and the “lowest concentration stimulating Caco-2 cell monolayer wound closure” value [3] is listed as 10 nM.
